Source: PubChem BioAssay (several laboratories)
Sampled rows, rich in hits. Any-hit rate of the full collection: about 2.8%.
p47phox inh: p47phox/p22phox peptide binding inhibitors, primary screen, biochemical, uHTS, NADPH oxidase regulatory subunit; Neutrophil cytosol factor 1 (Homo sapiens), P14598; fluorescence polarization, 2 h; inhibition, % at 24.7 µM; 220,000 compounds, 0.53% hits; AID 1274, 2008;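 note: 0% = p47phox with labelled peptide and 100% = labelled peptide alone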
Target sequence (P14598 whole entry, looked up): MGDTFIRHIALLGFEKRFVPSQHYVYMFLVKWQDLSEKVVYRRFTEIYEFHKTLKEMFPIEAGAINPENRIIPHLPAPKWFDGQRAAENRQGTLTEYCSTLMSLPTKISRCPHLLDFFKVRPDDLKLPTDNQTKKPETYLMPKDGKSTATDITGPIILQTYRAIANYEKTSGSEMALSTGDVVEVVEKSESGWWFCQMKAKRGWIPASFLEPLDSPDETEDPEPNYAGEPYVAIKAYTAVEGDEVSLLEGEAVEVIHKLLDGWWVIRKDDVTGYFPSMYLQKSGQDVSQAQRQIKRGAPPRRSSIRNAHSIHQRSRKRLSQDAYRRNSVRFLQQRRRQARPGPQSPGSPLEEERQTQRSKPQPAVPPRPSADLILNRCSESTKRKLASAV
RBBP9 inh: human RBBP9 inhibitors, primary screen, biochemical, fluorescence polarization, FP-Rh probe, HTS. 220,000 compounds, 0.2% hits. recombinant RBBP9. AID 1515, 2009. Serine hydrolase RBBP9 (Homo sapiens), O75884. inhibition, % at 7.94 µM;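 active = inhibition above the campaign mean of all tested compounds plus 3 SD, cut at about 14% in these data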;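 note: plate controls were DMSO wells with RBBP9 for no effect and wells lacking RBBP9 protein for full effect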
Target sequence (O75884 whole entry, looked up): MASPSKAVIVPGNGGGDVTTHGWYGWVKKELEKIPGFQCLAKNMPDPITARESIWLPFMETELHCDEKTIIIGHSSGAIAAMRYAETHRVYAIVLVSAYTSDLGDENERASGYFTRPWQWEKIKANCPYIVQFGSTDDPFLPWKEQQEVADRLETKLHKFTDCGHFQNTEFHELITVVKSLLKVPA
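Measured by: FP readout at 525/598 nm; material: recombinant human RBBP9; also added: Serine-hydrolase probe FP-Rh, 375 nM pre-mixing; medium: Tris buffer pH 8.0, NaCl, Pluronic; replication: one well per compound; doses: one concentration, 7.94 µM nominal, 0.794% DMSO; timing: preincubation 30 min plus labeling 45 min at 25 °C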
Wee1 stabilizer: Wee1 degradation inhibitors, primary screen, cell-based, HeLa, Wee1K328M-luciferase, luminescence; HeLa Luc-Wee1K328M stability; 100% = proteasome inhibitor MG132 effect; 220,000 compounds, 1.2% hits; reporter increase, % at 5 µM; Wee1-like protein kinase (Homo sapiens), P30291;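 active = activation above the mean of all tested compounds plus 3 SD, set per screening run, cut at about 8.8% in these data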;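 note: cells exposed to compound for 20 h before luminescence read; 0% = DMSO alone and 100% = MG132 at 30 µM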
eIF4E-4G inh: eIF4E–eIF4G protein interaction inhibitors, primary screen, biochemical, uHTS, TR-FRET, eIF4GI fragment; Eukaryotic translation initiation factor 4E (Mus musculus) + Eukaryotic translation …; TR-FRET eIF4E-eIF4GI(517-606) binding, 2 h; inhibition, % at 21.7 µM; 220,000 compounds, 0.37% hits; AID 782, 2007;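 note: 0% = full FRET control wells and 100% = background wells lacking eIF4GI fragment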
14-3-3 Bad inh: inhibitors of 14-3-3 zeta/Bad binding, primary screen, biochemical, TR-FRET, bovine 14-3-3 zeta; 220,000 compounds, 0.71% hits; TR-FRET 14-3-3zeta/Dy647-pBad peptide displacement, 1 h; 14-3-3 protein zeta/delta (Bos taurus), P63103; inhibition, % at 21.7 µM;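 active = inhibition above about 70%, limit read from the data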;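 note: 0% = full 14-3-3 plus peptide FRET controls and 100% = background without 14-3-3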
The depositor's hits bear a star; . = no result given; [ ] = remark or other dose.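 Rule for the calls, unless noted: active = inhibition above about 30% (limit read from the data); inactive = the rest.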

SMILES	p47phox inh	RBBP9 inh	Wee1 stabilizer	eIF4E-4G inh	14-3-3 Bad inh
CCCCOC(=O)c1ccc(NC(=O)COC(=O)CSc2nc(C)cc(C)n2)cc1	-14	-8	2	1	5
Cc1nc2cc(NS(=O)(=O)c3ccc(Br)cc3)ccc2n1C	2	6	4	5	-2
Cc1c(C(=O)NCc2ccco2)oc2ccc(S(=O)(=O)N3CCC4(CC3)OCCO4)cc12	-14	-11	-2	0	-5
N#C/C(=C\c1ccc(OCc2cccc(C(=O)O)c2)cc1)C(=O)NCc1ccco1	-21	-1	9.2*	5	10
COc1ccc(CCn2c(-c3ccc(OC)cc3)nc3c(c(=O)c4ccccc4n3C)c2=O)cc1	-9	4	1	-3	6
N#CC(C#N)=C1C=C2C=C(N3CCOCC3)CCC2CC1 (stereo unspecified)	65*	-5	0	1	-6
CSc1nc(C)cc(OCC(=O)N/N=C/c2ccccc2O)n1	-6	-9	1	11	-17
COc1cccc(NC(=O)C(NCCC(C)C)c2ccccc2)c1 (stereo unspecified)	-30	-7	2	-4	-13
CC(C)CC1NC(=O)N(CC(=O)N2CCCc3ccccc32)C1=O (stereo unspecified)	0	1	-4	-1	-12
CN(Cc1ccccc1)CC(O)COc1ccc(CNCCc2cccnc2)cc1 (stereo unspecified)	-10	-1	1	4	-5
COCCN(CCOC)S(=O)(=O)c1ccc(C(=O)Nc2c(C)n(C)n(-c3ccccc3)c2=O)cc1	-6	-6	4	2	-2
COc1cc2cc(C(c3nnnn3C3CCCC3)N(C)C3CCCCC3)c(=O)[nH]c2cc1OC (stereo unspecified)	-2	-4	-1	30*	8
NC1=NC(=O)/C(=C\c2ccsc2)S1	-20	-8	-1	63*	-2
O=C(Nc1cc(Cl)cc(Cl)c1)c1coc(=O)c(Br)c1	-37	-5	14*	2	23
O=C(O)CN1CCN(Cc2ccc(Cl)cc2)C1=O	0	0	0	1	1
COCCN(C(=S)Nc1c(C)cc(C)cc1C)C(C)c1cccs1 (stereo unspecified)	-7	-8	2	0	-8
O=C(N/N=C/c1ccc(-c2cccc([N+](=O)[O-])c2)o1)c1ccc([N+](=O)[O-])cc1	4	-3	9.2*	-2	18
S=C(Nc1cccc(Cl)c1)N(CCCN1CCCC1)Cc1cccn1Cc1ccc(Cl)cc1	43*	-2	6	6	25
O=c1oc2ccccc2c(O)c1/C=C1\C=Nc2ccccc21	46*	-3	-3	-5	5
Cc1nnc(NC(=O)c2nn(CC(C)C)c(=O)c3ccccc23)s1	2	2	10*	-2	-8
CN(C(=O)CSC1=NC2C(N=N1)c1cc(Br)ccc1N2C)C1CCCCC1 (stereo unspecified)	22	-6	1	13	-3
Cc1ccc2oc(=O)c3cc(C(=O)NCCCN4CCc5ccccc5C4)sc3c2c1	-3	6	3	4	11
O=C(NC(=C(Cl)Cl)S(=O)(=O)c1ccc(Cl)cc1)c1ccccc1	-18	-16	-2	-5	7
C=CCc1cc(C)ccc1OCC(O)CN1CCN(c2ccccc2)CC1 (stereo unspecified)	-4	-6	-2	1	70*
O=C(CN(C1CCCCC1)C1CCCCC1)N1CCc2ccccc2C1	-4	-10	2	10	88*
SMILES	p47phox inh	RBBP9 inh	Wee1 stabilizer	eIF4E-4G inh	14-3-3 Bad inh
c1ccc(-c2nc(-c3ccncc3)n[nH]2)nc1	-8	-14	-1	54*	-9
COc1cc(OC)c(C2CC(=O)N3CN(c4ccccc4C)CSC3=C2C#N)cc1OC (stereo unspecified)	47*	1	-2	18	-12
COc1ccc(-c2nnc(SCC(=O)Nc3ncc(C)s3)n2-c2ccccc2)cc1OC	-9	-7	9.9*	-3	1
CC(C)(C)c1ccc(OCCC(=O)Nc2cccc(S(=O)(=O)N3CCCCC3)c2)cc1	-6	-19	-2	3	3
Cn1cnnc1Sc1ccc(C(=O)OCC(=O)Nc2ccccc2)cc1[N+](=O)[O-]	13	-11	8	-14	-4
C/C(=N\NC(N)=O)c1cccc(Cl)c1	-4	3	0	-1	75*[fluorescence artefact?]
c1ccc2[nH]c(CN3CCOCC3)nc2c1	-2	-8	1	-1	2
COc1cc(/C=C(/C#N)c2nc(-c3cc4ccccc4oc3=O)cs2)cc([N+](=O)[O-])c1O	-29	-6	-1	62*	97*
CN1CCN(C(=O)CCC(=O)O)CC1	-6	-3	2	-2	5
Fc1ccc(-c2csc(/C=C/c3ccc4c(c3)OCO4)n2)cc1	-10	-1	-1	-2	-6
C#CCN1C(=O)C(O)(CC(=O)c2ccc(OC)c(OC)c2)c2ccccc21 (stereo unspecified)	-16	-15	-2	97*	3
CCCCC1=CC2=C(c3ccco3)C(=O)C(C)(OC(=O)c3ccc(OC)cc3)C(=O)C2=CN1CC(C)C (stereo unspecified)	-2	.	.	-4	-1
Cc1cc(C(=O)CSc2cccc[n+]2[O-])c(C)n1-c1ccc(Br)cc1	-9	5	9.6*	-2	-5
CCC(C)(C)c1ccc2c(c1)C(=O)c1ccccc1C2=O	11	2	-1	-7	3
CC1CC(C)CN(CCCNC(=O)COc2cc(=O)n(C)c3ccccc23)C1 (stereo unspecified)	-5	-4	-4	4	0
CN1CCC(=C2c3ccccc3C=Cc3ccccc32)CC1	-9	-7	9.7*	1	1
Cn1c(N/N=C2\CCCc3ccccc32)nc2c1c(=O)n(Cc1ccc(F)cc1)c(=O)n2C	8	-6	0	25	96*
O=C(O)/C=C\C(=O)NCc1cccnc1	-4	-5	-1	0	-3
C=CCc1cccc2cc(C(=O)Nc3ccc(S(=O)(=O)Nc4nnc(CC)s4)cc3)c(=O)oc12	-36	-4	-3	20	17
COc1cc2cc(C(c3nnnn3C3CCCCC3)N(C)C3CCCCC3)c(=O)[nH]c2cc1OC (stereo unspecified)	-9	-1	6	2	-1
Nc1cc2nc[nH]c2cc1N	16	4	3	36*	92*
CC(C)N1CCC(N2CCN(CC#Cc3ccccc3)CC2CCO)CC1 (stereo unspecified)	3	1	16*	-4	-2
O=C(CSc1nnc(-c2ccc(F)cc2)o1)NC1CCCCC1	-194	-7	10*	1	-12
COc1cccc(Nc2nc(-c3sc(NC(=O)c4ccccc4)nc3C)cs2)c1	-30	-6	-2	-12	52
CC(=O)c1c(COC(=O)c2ccccc2Cl)nc2ccccc2[n+]1[O-]	-3	-11	1	3	-4
